Assay outcomes (PubChem BioAssay)
T cruzi intra: inhibitors of intracellular Trypanosoma cruzi, primary screen, cell-based, plate reader, single point, set 2. activity score (inhibition), % at 5.01 µM. hit rate 4.9% among 22,000. intracellular Trypanosoma cruzi in host cells. AID 651903, 2012; in the data active = activity score above about 55%;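 note: parasites and compound incubated about four days before reading; 0% = median of neutral control wells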
A1 apoptosis 2: A1 inhibitors via caspase activation, primary screen, cell-based, luminescence, HTS, two replicates | MEF A1-2A-BIM cells, caspase-Glo luminescence, 3 h; percent of clofoctol response, DMSO zero | caspase activation, % (concentration not given with the values) | 24,000 tested, under 10 active; in the data active = caspase activation above about 5.9%
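Evaluation: Caspase-3/7 activity from luminescence increase | Assay system: A1-2A-BIM mouse embryonic fibroblasts | Quantity: 2500 MEF cells/well | Medium: RPMI-1640 plus 10% FBS | Detection: Caspase-Glo 3/7 luminescence, 1 h at room temperature | Dosing: 50 nL compound per well, pinned | Timing: Cells settled overnight, compound exposure 3 h at 37 °C, 5% CO2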
INS-1E ATP HTS: protection of INS-1E cells from cytokine death, primary screen, ATP luminescence, single point; AID 488910, 2010; protection from cytokine-induced ATP loss, % at 10 µM; hit rate 0.1% among 20,000; INS-1E cytokine-induced death, 48 h; normalised: neutral wells 0, positive control 100;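 active = mean replicate protection from cytokine-induced ATP loss at least 50% and at least 75% of replicates each reaching 50%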
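Assay system: INS-1E rat cells / Quantity: 8000 cells per well / Medium: RPMI without phenol red, 5% FBS / Probe or stimulus: three-cytokine cocktail (IFN-γ, TNF-α, IL-1β) / Dosing: one compound concentration, pin transfer / Timing: 48 h co-treatment, 10 min post-lysis read / Technique: CellTiter-Glo luminescence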
* marks the source's active call; other numbers are inactive results; ? = inconclusive; . = no result given. This is one part of a sample in which hits are shown more often than they occur.

SMILES	T cruzi intra	A1 apoptosis 2	INS-1E ATP HTS
C[C@H](CO)N1C[C@H](C)[C@@H](CN(C)Cc2ccc(-c3ccccc3)cc2)Oc2ccc(NS(=O)(=O)c3ccc(Cl)cc3)cc2C1=O	22	.	-16
C[C@@H]1CCCCO[C@H](CN(C)CC2CCCCC2)[C@H](C)CN([C@H](C)CO)C(=O)c2cc(NC(=O)Nc3ccc4c(c3)OCO4)ccc2O1	.	0	.
O=C(CCCCCC(=O)Nc1ccccc1O)N/N=C/c1ccccc1C(=O)O	-9	-1	-7
O=C1C[C@@](C(=O)NCc2ccccc2)(c2ccc([N+](=O)[O-])cc2)[C@@H](c2ccc(CO)cc2I)N1CC12CC3CC(CC(C3)C1)C2	.	-1	.
C[C@@H]1CN([C@H](C)CO)C(=O)c2cccc(NC(=O)Nc3ccc4c(c3)OCO4)c2O[C@H]1CN(C)Cc1ccc(C(=O)Nc2ccccc2N)cc1	77*	.	10
C[C@@H]1CN([C@@H](C)CO)C(=O)c2cccc(NC(=O)Nc3ccc(F)cc3)c2O[C@@H]1CN(C)Cc1ccc(C(=O)Nc2ccccc2N)cc1	70*	-4	19
O=C1O[C@@H](c2ccccc2)[C@@H](c2ccccc2)N2[C@@H](c3ccc(OCCO)cc3)[C@]3(C(=O)Nc4ccccc43)[C@@H](C(=O)N3CCCCCCC3)[C@H]12	.	0	.
C[C@@H]1CN([C@H](C)CO)C(=O)Cc2cc(NS(=O)(=O)c3ccc(F)cc3)ccc2O[C@H]1CN(C)Cc1ccc(Oc2ccccc2)cc1	66*	-1	-45
C[C@@H]1CN([C@@H](C)CO)C(=O)c2cccc(NC(=O)C3CCCCC3)c2O[C@H]1CN(C)Cc1ccc(-c2ccccc2)cc1	71*	.	-39
C[C@@H]1CN([C@@H](C)CO)C(=O)Cc2cc(NC(=O)C3CC3)ccc2O[C@H]1CN(C)Cc1ccc(-c2ccccc2)cc1	.	0	.
O=C(N/N=C\c1cccc(O)c1O)c1ccccc1O	68*	.	-133
Cc1ccc(S(=O)(=O)Nc2ccc3c(c2)CC(=O)N([C@@H](C)CO)C[C@@H](C)[C@@H](CN(C)Cc2ccc(C(F)(F)F)cc2)O3)cc1	64*	0	-31
COC(=O)CCCCCCC(=O)N/N=C/c1ccc(O)c2ccccc12	-2	0	18
COc1cc(Br)cc(/C=N/NC(=O)c2cccc(C(=O)NO)c2)c1O	-25	-3	8
CCOc1cc(/C=N/NC(=O)c2cccc(C(=O)NO)c2)ccc1O	-1	.	-2
CNC[C@@H]1Oc2ncc(-c3cccc(C(F)(F)F)c3)cc2C(=O)N([C@H](C)CO)C[C@@H]1C	54	-1	.
C[C@@H]1CN([C@H](C)CO)C(=O)c2cc(NS(=O)(=O)c3ccccc3)ccc2O[C@@H]1CN(C)Cc1ccc(-c2ccccc2)cc1	66*	-2	-28
C[C@H]1CN([C@@H](C)CO)C(=O)c2cccc(NC(=O)c3nc4ccccc4s3)c2O[C@@H]1CN(C)Cc1ccc(C(F)(F)F)cc1	64*	.	-19
C[C@@H]1CN([C@H](C)CO)C(=O)c2cccc(NC(=O)Nc3ccc(C(F)(F)F)cc3)c2O[C@@H]1CN(C)S(=O)(=O)c1ccc(Cl)cc1	63*	0	-108
COc1ccccc1CN1C(=O)c2ccccc2[C@@]2(Cc3ccccc3N(CCCN(C)C)C2=O)[C@@H]1c1ccc(CO)cc1	.	-1	.
C[C@@H]1CN([C@H](C)CO)C(=O)c2cc(NC(=O)Nc3ccc(C(F)(F)F)cc3)ccc2O[C@H]1CN(C)S(=O)(=O)c1ccc(F)cc1	65*	-2	-30
C#CCN([C@H](/C=C/C1CC1)[C@@H](O)Cc1ccccc1)[C@@H](Cc1ccc(N=[N+]=[N-])cc1)C(=O)OC	.	0	.
C[C@@H]1CN([C@@H](C)CO)C(=O)c2cccc(NC(=O)Nc3ccc(F)cc3)c2O[C@@H]1CN(C)Cc1ccc(Cl)c(Cl)c1	21	-2	-71
C[C@H]1CN([C@@H](C)CO)C(=O)c2cccc(NC(=O)Nc3ccc(C(F)(F)F)cc3)c2O[C@@H]1CN(C)Cc1ccc2c(c1)OCO2	52	.	-13
O=C(CCCCCCC(=O)Nc1ccccc1O)NN=C1CCCCCC1	-3	-2	12
SMILES	T cruzi intra	A1 apoptosis 2	INS-1E ATP HTS
C[C@H](CO)N1C[C@H](C)[C@H](CN(C)C(=O)Nc2ccc(C(F)(F)F)cc2)Oc2c(NC(=O)c3ccc(-c4nccs4)cc3)cccc2C1=O	?	.	-55
COC(=O)CCCCCCC(=O)N/N=C/c1ccc(CO)o1	3	0	2
C[C@@H]1CN([C@@H](C)CO)C(=O)Cc2cc(NC(=O)Nc3cccc4ccccc34)ccc2O[C@H]1CN(C)Cc1ccc(-c2ccccc2)cc1	.	1	.
O=C1C2(CO)C=C(Br)[C@H](C[C@@H]2c2ccccc2)[C@@]12CO2	.	1	.
C[C@H](CO)N1C[C@H](C)[C@@H](CN(C)C(=O)Nc2ccccc2)Oc2c(NC(=O)Nc3cccc4ccccc34)cccc2C1=O	68*	.	4
CC(C)(C)OC(=O)NC1(/C=N/NC(=O)CCCCCCC(=O)NO)CCCC1	.	0	.
O=C(N/N=C/c1ccc([N+](=O)[O-])c(O)c1)c1ccccc1O	-9	.	-26
O=C(N/N=C/c1ccc(-c2cccc(Cl)c2)o1)c1ccccc1O	-18	-1	-17
O=C1O[C@@H](c2ccccc2)[C@@H](c2ccccc2)N2[C@@H](c3ccc(OCCO)cc3)[C@]3(C(=O)Nc4ccc(C#CC5(O)CCCCCC5)cc43)[C@@H](C(=O)NC[C@H](O)c3ccccc3)[C@H]12	.	1	.
C[C@H]1CN([C@@H](C)CO)C(=O)Cc2cc(NC(=O)Nc3ccccc3)ccc2O[C@H]1CN(C)Cc1ccc2c(c1)OCO2	2	.	3
C[C@H](CO)N1C[C@H](C)[C@@H](CN(C)CC2CCCCC2)Oc2c(NC(=O)c3nc4ccccc4s3)cccc2C1=O	64*	.	-41
O=C(NO)c1cccc(C(=O)N/N=C/c2cc(O)ccc2O)c1	27	-1	21
COc1ccc(S(=O)(=O)Nc2ccc3c(c2)CC(=O)N([C@H](C)CO)C[C@H](C)[C@@H](CN(C)S(=O)(=O)c2cccs2)O3)cc1	.	0	.
C[C@@H]1CN([C@@H](C)CO)C(=O)c2cccc(NC(=O)Nc3ccc(C(F)(F)F)cc3)c2O[C@@H]1CN(C)CC1CCCCC1	78*	-1	-64
C[C@@H]1CN([C@@H](C)CO)C(=O)Cc2cc(NC(=O)Nc3ccc4c(c3)OCO4)ccc2O[C@@H]1CN(C)Cc1ccc(-c2ccccc2)cc1	64*	1	-4
O=C(N/N=C/c1cn(S(=O)(=O)c2ccccc2)c2ccccc12)c1ccccc1O	-9	.	-25
CCCCCCC/C=N/NC(=O)CCCCC(=O)NO	-2	1	-4
O=C(N/N=C/c1ccc(F)c(Oc2ccccc2)c1)c1ccccc1O	-3	-5	0
C[C@H]1CN([C@@H](C)CO)C(=O)Cc2cc(NC(=O)Nc3ccc(F)cc3)ccc2O[C@H]1CN(C)Cc1ccc(-c2ccccc2)cc1	22	1	-44
O=C(CCCCCC(=O)Nc1ccccc1O)N/N=C/c1ccccc1O	.	0	.
